Reference: ChEMBL document CHEMBL4308845, “Allosteric Activation of Striatal-Enriched Protein Tyrosine Phosphatase (STEP, PTPN5) by a Fragment-like Molecule” (J Med Chem, 2019)
Active and inactive are the calls of the source. The calls are words filed in the database; no cut-off is given here.

Assays:
[1] = molecular target: T1, Tyrosine-protein phosphatase non-receptor type 1 (Homo sapiens) (UniProt P18031); experiment: Binding affinity to human PTP1B by 1H,15N TROSY NMR spectral analysis
T1 sequence (whole entry): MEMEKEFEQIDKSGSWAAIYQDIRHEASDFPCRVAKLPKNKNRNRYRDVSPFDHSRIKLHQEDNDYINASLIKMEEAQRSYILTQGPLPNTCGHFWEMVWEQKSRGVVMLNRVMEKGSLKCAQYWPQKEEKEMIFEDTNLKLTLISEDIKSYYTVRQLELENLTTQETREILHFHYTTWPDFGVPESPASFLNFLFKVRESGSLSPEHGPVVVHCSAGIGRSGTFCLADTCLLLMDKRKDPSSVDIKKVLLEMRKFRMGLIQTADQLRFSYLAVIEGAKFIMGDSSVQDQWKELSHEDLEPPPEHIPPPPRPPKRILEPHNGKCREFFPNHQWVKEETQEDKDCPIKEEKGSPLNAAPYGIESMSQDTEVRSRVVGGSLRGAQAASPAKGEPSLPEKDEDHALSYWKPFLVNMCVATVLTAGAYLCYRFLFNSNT

[2] = molecular target: T2, Tyrosine-protein phosphatase non-receptor type 5 (Homo sapiens) (UniProt P54829); experiment: Activation of human STEP PTP domain (281 to 563 residues) expressed in Escherichia coli BL21(DE3) at 500 uM using biotin-pFyn peptide substrate after 60 mins by AlphaLISA assay relative to control
T2 sequence (whole entry): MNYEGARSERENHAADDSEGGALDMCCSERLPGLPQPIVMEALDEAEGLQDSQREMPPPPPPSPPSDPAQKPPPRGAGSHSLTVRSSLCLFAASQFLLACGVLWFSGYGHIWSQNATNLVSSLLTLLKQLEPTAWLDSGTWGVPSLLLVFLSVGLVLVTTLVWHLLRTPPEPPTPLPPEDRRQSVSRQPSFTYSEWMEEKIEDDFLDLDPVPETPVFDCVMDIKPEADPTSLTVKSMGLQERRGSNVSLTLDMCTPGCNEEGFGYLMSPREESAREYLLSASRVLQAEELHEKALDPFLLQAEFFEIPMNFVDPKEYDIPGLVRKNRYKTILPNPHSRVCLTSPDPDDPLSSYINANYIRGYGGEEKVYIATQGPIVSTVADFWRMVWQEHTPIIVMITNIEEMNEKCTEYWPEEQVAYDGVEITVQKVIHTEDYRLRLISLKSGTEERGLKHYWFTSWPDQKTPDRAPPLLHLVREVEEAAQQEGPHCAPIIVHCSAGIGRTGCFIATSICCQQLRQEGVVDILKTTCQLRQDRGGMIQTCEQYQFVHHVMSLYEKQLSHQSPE
Summary of the method: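 AlphaLISA on the human STEP PTP domain (E. coli BL21(DE3)), 20 nM enzyme with 3 nM biotin-pFyn peptide, otherwise as for STEP46: 60 min at room temperature, anti non-phospho Src/Tyr416 antibody with orthovanadate stop, donor and acceptor beads, % of enzyme and no-enzyme controls.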

[3] = molecular target: T1, Tyrosine-protein phosphatase non-receptor type 1 (Homo sapiens); experiment: Activation of human PTP1B (1 to 405 residues) at 500 uM preincubated for 10 mins followed by EDT-pY-Y-RKG-amide substrate addition and measured after 1.5 hrs by AlphaLISA assay
Summary of the method: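 In-house PTP1B (1−405) at 500 pM final, preincubated 10 min at 24 °C with compound (up to 500 μM), then EDT-pY-Y-RKG-amide (1.4 μM final) or pFYN (20 μM final) added; 1.5 h at 24 °C, humidified. Stopped with 200 μM orthovanadate. Competition AlphaScreen using biotin-Ahx-EDT-pY-Y-RKG-amide (2.5 nM), anti-pTyr antibody 4G10 (500 pM), beads (5 μg/mL each), 2 h at 24 °C. Read against on-plate substrate standard curve.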

[4] = molecular target: T3, Tyrosine-protein phosphatase non-receptor type 5 (Homo sapiens, UniProt P54829); experiment: Binding affinity to human 15N-labeled STEP PTP domain (281 to 563 residues) expressed in Escherichia coli OD2 by 1H,15N TROSY NMR spectral analysis
T3 sequence (P54829 whole entry): T2 sequence (whole entry)
Summary of the method: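 40 μM ¹⁵N-labeled STEP PTP domain (expressed in ¹⁵N OD2 medium) in 20 mM Tris-d11, 100 mM NaCl, 1 mM TCEP, pH 7.4, 8% D₂O, with 500 μM ligand and 1% DMSO-d₆ at 298 K. 2D spectra of 192 transients were compared by hand with the protein reference spectrum.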

[5] = molecular target: T4, Tyrosine-protein phosphatase non-receptor type 5 (Mus musculus) (UniProt P54830); experiment: Activation of mouse STEP PTP domain (244 to 539 residues) expressed in Escherichia coli BL21(DE3) at 500 uM using biotin-pFyn peptide substrate after 60 mins by AlphaLISA assay
T4 sequence (whole entry): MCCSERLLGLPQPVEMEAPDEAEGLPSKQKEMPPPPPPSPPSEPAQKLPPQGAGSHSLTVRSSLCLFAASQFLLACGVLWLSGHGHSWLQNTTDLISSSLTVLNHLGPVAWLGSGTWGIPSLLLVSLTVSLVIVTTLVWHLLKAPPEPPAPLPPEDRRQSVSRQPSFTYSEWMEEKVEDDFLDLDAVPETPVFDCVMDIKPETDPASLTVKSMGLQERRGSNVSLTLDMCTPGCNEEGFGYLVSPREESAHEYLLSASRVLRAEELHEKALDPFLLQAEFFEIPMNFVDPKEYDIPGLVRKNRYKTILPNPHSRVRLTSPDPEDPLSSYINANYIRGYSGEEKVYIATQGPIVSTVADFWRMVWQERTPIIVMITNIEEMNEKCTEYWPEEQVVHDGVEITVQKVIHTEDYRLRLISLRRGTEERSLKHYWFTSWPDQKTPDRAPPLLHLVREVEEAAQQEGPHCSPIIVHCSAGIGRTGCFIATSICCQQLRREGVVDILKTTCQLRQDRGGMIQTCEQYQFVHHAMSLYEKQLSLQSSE

Homo sapiens [6] = species on record: Homo sapiens; experiment: Binding affinity to human STEP46 (197 to 565 residues) expressed in Escherichia coli BL21(DE3) assessed as increase in melting temperature at 500 uM by SYPRO Orange dye based DSF
Summary of the method: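 STEP46 at 5 μM with 25× SYPRO Orange and 500 μM ligand (1% DMSO) in 20 mM HEPES pH 7.5, 50 mM NaCl, 1 mM TCEP, in duplicate. Heated 25 to 95 °C at 1 °C/min with reads every 0.5 °C. Tm taken from the minimum of the first-derivative curve; ΔTm relative to DMSO.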

Homo sapiens [7] = species on record: Homo sapiens; experiment: Activation of human STEP46 (197 to 565 residues) expressed in Escherichia coli BL21(DE3) using biotin-pFyn peptide substrate after 60 mins by AlphaLISA assay
Summary of the method: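 STEP46 (50 nM final) with biotinylated pFyn peptide (20 nM final) and compound in 1% DMSO, 60 min at room temperature in the dark. Detection by anti non-phospho Src/Tyr416 antibody in stop buffer containing 10 μM orthovanadate, plus protein A acceptor and streptavidin donor beads, 15 min each. % CTL computed against enzyme (100%) and no-enzyme (0%) controls.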

N=C(N)Nc1cc(C2CCNCC2)cc(C(F)(F)F)c1
Activity [1]: inactive | Activity [2]: 61% | Activity [3]: inactive | Kd [4]: 38 µM | Activity [5]: Active | ΔTm (Homo sapiens [6]): 1.4 °C | Activity (Homo sapiens [7]): Dose-dependent effect
